Compound activity from PubChem.
Shown are actives, neighbours in structure and some others; about 2.6% of the full set was active somewhere.
VIM-2 inh: inhibitors of Pseudomonas aeruginosa VIM-2 metallo-beta-lactamase | purified VIM-2, nitrocefin hydrolysis, epi-absorbance fluorescence | inhibition, % at 5.6 µM | 0.89% of 290,000 active | AID 1527;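 active = inhibition above the mean of all tested compounds plus 3 SD, cutoff set per screening run, cut at about 7.5% in these data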;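 also: red hydrolysis product quenches plate fluorescence so inhibitors raise well fluorescence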
RanGTP-Imp inh: disruptors of Ran-importin-beta complex formation – biochemical, FRET, CFP-Ran, YFP-importin-beta, homogeneous, primary screen; cell-free CFP-Ran/YFP-importin-beta FRET ratio; inhibition, % (test concentration not listed); 1.1% of 300,000 active;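 active = more than half of the replicate wells show a fall in the fluorescence ratio signal beyond about 16%, limit read from the data, passing the limit was not always enough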
Runt-SMMHC FRET: blocks binding of human RUNX1 Runt domain to CBFb-SMMHC. Q01196+Q13951. Cerulean-Runt/Venus-CBFb-SMMHC FRET ratio 530/480, 1 h. inhibition, % at 20 µM. 0.74% of 220,000 active. AID 1434;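 active = mean inhibition across duplicate retests at 20 µM reaching about 50%, limit read from the data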;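 also: inhibitors lower the FRET ratio by blocking Runt binding to CBFb-SMMHC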
Target sequence (Q01196 whole entry, looked up, the tested form may be a part): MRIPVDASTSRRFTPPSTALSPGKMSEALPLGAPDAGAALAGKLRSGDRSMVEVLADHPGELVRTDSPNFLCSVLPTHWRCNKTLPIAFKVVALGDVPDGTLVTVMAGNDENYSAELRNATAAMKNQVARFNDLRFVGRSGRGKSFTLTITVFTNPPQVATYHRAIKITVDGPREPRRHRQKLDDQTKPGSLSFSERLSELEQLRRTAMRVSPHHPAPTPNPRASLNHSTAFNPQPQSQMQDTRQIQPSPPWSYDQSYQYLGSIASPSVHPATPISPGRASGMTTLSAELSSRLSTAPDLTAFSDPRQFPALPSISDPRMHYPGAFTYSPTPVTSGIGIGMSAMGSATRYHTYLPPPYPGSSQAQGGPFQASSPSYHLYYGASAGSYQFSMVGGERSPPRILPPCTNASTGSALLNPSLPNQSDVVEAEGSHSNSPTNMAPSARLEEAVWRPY
Target sequence (Q13951 whole entry, looked up, the tested form may be a part): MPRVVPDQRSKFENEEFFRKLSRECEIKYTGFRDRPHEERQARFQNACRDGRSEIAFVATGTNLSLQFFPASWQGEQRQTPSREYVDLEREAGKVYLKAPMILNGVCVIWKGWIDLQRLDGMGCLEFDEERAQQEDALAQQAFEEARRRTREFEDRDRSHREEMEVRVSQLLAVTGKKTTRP
IMP-1 inhibitor: blocks Pseudomonas aeruginosa IMP-1 metallo-beta-lactamase | inhibition, % at 5.6 µM | purified IMP-1, nitrocefin hydrolysis, epi-absorbance fluorescence | 0.45% of 290,000 active;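 active = inhibition above the mean plus 3 SD of all compounds in the same screening run, cut at about 4.5% in these data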
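System: purified IMP-1 / Input: IMP-1 dispensed at 0.2 nM / Medium: 50 mM HEPES pH 7.1, 50 µM ZnSO4, 0.05% Brij 35 / Timing: 15 min enzyme–compound preincubation, then 25 min nitrocefin reaction, 25 °C / Technique: plate fluorescence quenching by hydrolysis product, ex 480/em 530 nm / Repeats: singlicate testing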
Runt-CBFb FRET: Runt domain-CBFb interaction inhibition. Q01196+Q13951. Cerulean-Runt/Venus-CBFb FRET ratio 530/480, 1 h. inhibition, % at 20 µM. 0.46% of 220,000 active. AID 1496;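 active = inhibition over about 50% at 20 µM in the single-dose screen, limit read from the data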
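System: Cerulean-labeled Runt domain protein | Quantity: 100 nM of each labeled protein | Schedule: 1 h compound exposure, room temperature | Detection: Fluorescence energy transfer, 422 nm excitation, 530/480 nm emission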
Of the large screens only hits and unclear results are named; the others gave an inactive call.

C[C@]12C=CC(=O)C=C1CC[C@@H]1C2=CC[C@]2(C)[C@@H](C(=O)CN3CCN(c4cc(N5CCCC5)nc(N5CCCC5)n4)CC3)CC[C@@H]12	RanGTP-Imp inh 65 (no result: VIM-2 inh, Runt-SMMHC FRET, IMP-1 inhibitor, Runt-CBFb FRET)
CCc1cc2c(COC(=O)c3c(C)noc3C)cc(=O)oc2cc1O	RanGTP-Imp inh 18, Runt-SMMHC FRET 86, Runt-CBFb FRET 51
Fc1ccc(CSc2nc3ncccc3[nH]2)cc1	RanGTP-Imp inh inconclusive, Runt-CBFb FRET 102
CNC(=O)c1cccc(NC(=O)CCCNC(=O)c2ccc(Cl)cc2)c1	none (no result: Runt-SMMHC FRET, Runt-CBFb FRET)
Cn1c(=N)n(CC(=O)c2ccc(Cl)c(Cl)c2)c2ccccc21	none (no result: Runt-SMMHC FRET, Runt-CBFb FRET)
CS(=O)(=O)N1CCC(C(=O)c2cccc(Cl)c2)CC1	none
CCCN(CC(=O)Nc1cc(Cl)ccc1Cl)C(=O)CN1C(=O)C2CCCCC2C1=O (stereo not drawn)	none (no result: Runt-SMMHC FRET, Runt-CBFb FRET)
CCOc1ccc2nc(NCCNC(=O)CC)c(C#N)cc2c1	Runt-SMMHC FRET 95.1
Cc1noc(C)c1CN1C(=O)c2ccccc2C1=O	IMP-1 inhibitor 4.8 (no result: Runt-SMMHC FRET, Runt-CBFb FRET)
CCCc1cc(=O)oc2cc(OC(C)C(=O)NC3CC(C)(C)NC(C)(C)C3)ccc12 (stereo not drawn)	none (no result: Runt-SMMHC FRET, Runt-CBFb FRET)
COc1ccc(C(=O)/C=C/Nc2ccc(S(=O)(=O)Nc3nc(C)cc(C)n3)cc2)cc1OC	Runt-SMMHC FRET 67
Cc1cc(C)nc(NS(=O)(=O)c2ccc(N/C=C/C(=O)c3ccc(Cl)cc3)cc2)n1	none
O=C(Nc1nnc(SCC(=O)N2CCCCC2)s1)c1ccccc1F	VIM-2 inh 9.2 (no result: Runt-SMMHC FRET, Runt-CBFb FRET)
Cc1ccc(S(=O)(=O)N2CCN(C(=O)c3c(-c4ccccc4)noc3C)CC2)c(C)c1	none (no result: Runt-SMMHC FRET, Runt-CBFb FRET)
COc1ccc2nc(Nc3nc(C)c(C(C)=O)s3)sc2c1	RanGTP-Imp inh 18
Cc1ccc2nc(NCCC(=O)O)nc(-c3ccccc3)c2c1	Runt-SMMHC FRET 90
CCC1Oc2ccc(C)cc2N(CC(=O)NCCCN2CCOCC2)C1=O (stereo not drawn)	none (no result: Runt-SMMHC FRET, Runt-CBFb FRET)
O=S(=O)(O)c1cc(O)c2c(O)c(N=Nc3cc(Cl)ccc3O)c(S(=O)(=O)O)cc2c1	RanGTP-Imp inh 57, IMP-1 inhibitor 5.7 (no result: Runt-SMMHC FRET, Runt-CBFb FRET)
COc1cc(Nc2nc(-c3ccccc3)c3cc(C)ccc3n2)cc(OC)c1OC	none
CC(C)c1ccc(NC2=CC(=O)CC(C)(C)C2)cc1	none (no result: Runt-SMMHC FRET, Runt-CBFb FRET)
CNC(=O)c1c(O)c2cccc3c2n(c1=O)CCC3	VIM-2 inh 9.5 (no result: Runt-SMMHC FRET, Runt-CBFb FRET)
O=C(Nc1ccc(S(=O)(=O)N2CCCC2)cc1)c1c(F)cccc1F	none (no result: Runt-SMMHC FRET, Runt-CBFb FRET)
O=C(O)CCNc1nc(-c2ccccc2)c2cc(Br)ccc2n1	RanGTP-Imp inh 20 (no result: Runt-SMMHC FRET, Runt-CBFb FRET)
CCOc1c(OC)ccc2c3c(c(=O)oc12)CCCC3	none
CC(=O)NNc1nc(-c2ccccc2)c2cc(Br)ccc2n1	none
CC(=O)Oc1ccc(Cn2cnc3cc4ccccc4cc32)cc1	IMP-1 inhibitor 5.5
COc1ccc(-c2cc(=O)oc3cc(OC(C)C(=O)O)ccc23)cc1 (stereo not drawn)	none
CCC[n+]1c2ccccc2cc2ccccc21	RanGTP-Imp inh 155 (no result: Runt-SMMHC FRET, Runt-CBFb FRET)
COc1ccc(Nc2nc(N3CCN(S(C)(=O)=O)CC3)nc3ccccc23)c(OC)c1	none (no result: Runt-SMMHC FRET, Runt-CBFb FRET)
Cc1cccc2cc(CN(Cc3cccnc3)C(=O)c3ccncc3)c(=O)[nH]c12	none
O=C(Oc1cccccc1=O)c1ccccc1	RanGTP-Imp inh 63
CCC(C)n1c(=O)c2sccc2n2c(CCCC(=O)N3CCC(C(N)=O)CC3)nnc12 (stereo not drawn)	none (no result: Runt-SMMHC FRET, Runt-CBFb FRET)
Nc1cc(=O)[nH]c(SCC(=O)Nc2cccc(Cl)c2)n1	RanGTP-Imp inh inconclusive
Cc1ncc(CO)c(/C=N/NC(=S)Nc2cccc(Cl)c2)c1O	none
CC1(C)CC(NNCCC#N)=CC(=[N+]2CCCC2)C1	RanGTP-Imp inh 19
CNC(=O)COc1ccc(Nc2nnc(-c3ccc(C)c(S(N)(=O)=O)c3)c3ccccc23)cc1	none (no result: Runt-SMMHC FRET, Runt-CBFb FRET)
C#CCOCCOCCOCCNc1nc(N2CCN(C(=O)[C@H]([C@@H](C)CC)n3cc([C@@H](N)CO)nn3)CC2)nc(N2CCN(C(=O)[C@H](Cc3cc4ccccc4[nH]3)n3cc([C@@H](N)C(C)CC)nn3)CC2)n1 (stereo partly drawn)	IMP-1 inhibitor 7.0
N#Cc1cc2cc3c(cc2nc1N1CCCCC1)OCCO3	RanGTP-Imp inh 59, Runt-SMMHC FRET 107
Cc1cccn2c(=O)c(/C=C(\C#N)C(=O)NCc3ccco3)c(N3CCOCC3)nc12	Runt-CBFb FRET 78
C=CCSc1nnc(-c2cc3c(-c4ccccc4)nn(C)c3s2)n1C	VIM-2 inh 9.5
